Measurements published in ChEMBL document CHEMBL4219135, “Discovery of Hydrolysis-Resistant Isoindoline N-Acyl Amino Acid Analogues that Stimulate Mitochondrial Respiration” (J Med Chem, 2018).
Calls of active or inactive are those of the source. The rule behind the calls is not given here. Where a SMILES comes first, the peptide text is derived from it. The star is where a group is joined. Oleoyl = CCCCCCCC/C=C\CCCCCCCC(=O)*

Legend:
C2C12 = test: Uncoupling activity in mouse C2C12 cells assessed as induction of SLC25-mediated mitochondrial respiration at 50 uM mixed for 2 mins measured after 2 mins post mixing relative to basal oligomycin-treated respiration; type: cell-based
Summary of the method: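 C2C12 cells seeded 35,000/well, assayed next day in Seahorse XF24 respiration buffer (DMEM, pyruvate, 20 mM glucose) after 1 h CO2-free. Sequential injections: oligomycin 1 μM, compound 50 μM, FCCP 0.2 μM, rotenone 3 μM final; cycles of 2 min mix, 2 min measure. Cycle 6 set to 100%; maximal respiration over cycles 7–15 reported. n=3–6.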

[1] = Half life in mouse liver microsomes at 1 uM after 60 mins in presence of NADPH by LC-MS/MS analysis; type: ADME, microsome
Summary of the method: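 Test compound at 1 μM with 1 mg/mL mouse liver microsomes in 100 mM KPi pH 7.4, 37C with shaking; started with NADPH (1 mM final), -NADPH controls included. Samples at 0, 5, 10, 20, 40, 60 min quenched in 5X acetonitrile, filtered, LC-MS/MS; data log transformed to half-life.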

[2] = target: T1, N-fatty-acyl-amino acid synthase/hydrolase PM20D1 (Mus musculus, UniProt Q8C165); test: Metabolic stability assessed as recombinant mouse 6xHis/FLAG-tagged PM20D1-mediated hydrolysis by measuring parent compound remaining at 100 nmol after 1 hr by LC-MS method; type: ADME; conditions: in the assay text read “at 10 nmol” for “at 100 nmol”
T1 sequence (Q8C165 whole entry): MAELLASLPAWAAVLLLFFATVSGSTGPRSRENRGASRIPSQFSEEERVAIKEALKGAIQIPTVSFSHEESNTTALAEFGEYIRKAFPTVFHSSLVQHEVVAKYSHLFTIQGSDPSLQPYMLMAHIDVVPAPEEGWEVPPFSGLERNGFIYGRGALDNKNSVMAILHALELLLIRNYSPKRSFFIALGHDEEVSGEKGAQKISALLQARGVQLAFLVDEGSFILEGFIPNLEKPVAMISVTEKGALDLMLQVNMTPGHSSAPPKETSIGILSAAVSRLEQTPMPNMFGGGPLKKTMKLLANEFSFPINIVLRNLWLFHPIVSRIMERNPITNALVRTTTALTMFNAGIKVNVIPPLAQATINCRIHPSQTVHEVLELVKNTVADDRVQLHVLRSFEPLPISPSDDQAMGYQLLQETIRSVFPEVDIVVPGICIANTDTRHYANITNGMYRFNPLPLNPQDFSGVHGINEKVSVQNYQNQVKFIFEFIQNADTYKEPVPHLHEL
Summary of the method: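 Murine PM20D1–6xHis-Flag expressed transiently in 293T cells, Flag-M2 purified from serum-free conditioned medium. 10 nmol compound in 100 μl PBS (100 μM) with enzyme or PBS, 1 h at 37 °C; quenched in chloroform:methanol with d31-palmitate internal standard; intact substrate and released fatty acid quantified by LC-MS. Means ± SEM, n=3.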

Mus musculus [3] = test: Anti-obesity activity against DIO mouse assessed as reduction in body weight gain by measuring net weight change at 25 mg/kg, ip administered daily for 7 consecutive days (reference value: 1.1 +/- 0.1 g); type: functional
Mus musculus [4] = test: Anti-obesity activity against DIO mouse assessed as reduction in food intake at 25 mg/kg, ip administered daily for 7 consecutive days; type: functional, organism-based
Mus musculus [5] = test: Anti-obesity activity against DIO mouse assessed as reduction in body weight gain by measuring net weight change at 5 mg/kg, ip administered daily for 7 consecutive days (reference value: 1.1 +/- 0.1 g); type: functional, organism-based
Mus musculus [6] = test: Anti-obesity activity against DIO mouse assessed as blood glucose levels at 25 mg/kg, ip administered daily for 7 consecutive days measured after 2 hrs post last dose (reference value: 204 +/- 7 mg/dl); type: functional
Mus musculus [7] = test: Anti-obesity activity against DIO mouse assessed as reduction in body weight gain by measuring net weight change at 10 mg/kg, ip administered daily for 7 consecutive days (reference value: 1.1 +/- 0.1 g); type: functional
Mus musculus [8] = test: Anti-obesity activity against ip dosed DIO mouse assessed as reduction in body weight gain administered daily for 7 consecutive days; type: functional, organism-based

Row | SMILES | Emax (C2C12) | further results
1 | CCCCCCCC/C=C\CCCCCCCC(=O)N1Cc2ccccc2[C@@H]1C(=O)O | 190% | half-life at 1 µM [1]: 1.07 h; Stability [2]: Stable
2 | CCCCCCCC/C=C\CCCCCCCC(=O)N[C@@H](Cc1ccc(O)cc1)C(=O)O | 105% | half-life at 1 µM [1]: 0.133 h
3 | CCCCCCCC/C=C\CCCCCCCC(=O)N[C@@H](CCC(N)=O)C(=O)O | 164% | –
4 | CCCCCCCCCCCCCCCCCCCCCC(=O)N[C@@H](Cc1ccccc1)C(=O)O | 100% | –
5 | CCCCCCCC/C=C\CCCCCCCC(=O)N[C@H](C(=O)O)[C@@H](C)CC | 167% | half-life at 1 µM [1]: 0.133 h
6 | CCCCCCCC/C=C\CCCCCCCC(=O)N[C@@H](Cc1ccccc1)C(=O)O | 161% | –
7 | CCC/C=C\C/C=C\C/C=C\CCCCCCC(=O)N[C@@H](Cc1ccccc1)C(=O)O | 109% | –
8 | CCCCCCCC/C=C\CCCCCCCCCC(=O)N[C@@H](Cc1ccccc1)C(=O)O | 103% | –
9 | CCCCCCCCCCCCCCCCCCCC(=O)N[C@@H](Cc1ccccc1)C(=O)O | 95% | –
10 | CCCCC/C=C\C/C=C\C/C=C\C/C=C\CCCC(=O)N[C@@H](Cc1ccccc1)C(=O)O | 200% | –
11 | CCCCCCCC/C=C\CCCCCCCCNC(=O)N[C@@H](Cc1ccccc1)C(=O)O | 97% | –
12 | CCCCCCCC/C=C\CCCCCCCC(=O)N1CCC[C@H]1C(=O)O | 182% | –
13 | CCCCCCCCCCCCCCCCCC(=O)N[C@@H](Cc1ccccc1)C(=O)O | 148% | –
14 | CCCCCCCC/C=C\CCCCCCCC(=O)N1c2ccccc2C[C@H]1C(=O)O | 146% | –
15 | CCCCCCCC/C=C\CCCCCCCC(=O)N[C@H](Cc1ccccc1)C(=O)O | 173% | –
16 | CCCCC/C=C\C/C=C\CCCCCCCC(=O)N1Cc2ccccc2[C@@H]1C(=O)O | 190% | Activity (Mus musculus [3]): -1.2 g; Activity (Mus musculus [4]): inactive; Activity (Mus musculus [5]): inactive; Activity (Mus musculus [6]): 172 mg/dL; Activity (Mus musculus [7]): 0.2 g; Activity (Mus musculus [8]): Dose-dependent effect; half-life at 1 µM [1]: 1.07 h; Stability [2]: Stable
17 | CCCCCCCC/C=C\CCCCCCCC(=O)NCCc1ccccc1 | 104% | –
18 | CC/C=C\C/C=C\C/C=C\C/C=C\C/C=C\C/C=C\CCC(=O)N[C@@H](Cc1ccccc1)C(=O)O | 166% | –

Row | SMILES | Emax (C2C12) | further results
19 | CCCCCCCC/C=C\CCCCCCCC(=O)N1CCc2ccccc2C1C(=O)O (stereo not drawn) | 216% | –
20 | CCCCCC/C=C\CCCCCCCCCC(=O)N[C@@H](Cc1ccccc1)C(=O)O | 115% | –
21 | CCCCCCCC/C=C\CCCCCCCC(=O)N1Cc2ccccc2C[C@H]1C(=O)O | 187% | –
22 | CCCCCCCC/C=C\CCCCCCCC(=O)N[C@@H](CC(C)C)C(=O)O | 178% | half-life at 1 µM [1]: 0.133 h
23 | CCCCC/C=C\C/C=C\CCCCCCCC(=O)N1Cc2ccccc2[C@H]1C(=O)O | 185% | half-life at 1 µM [1]: 1.07 h; Stability [2]: Stable
24 | CCCCCCCCCCC/C=C\CCCCC(=O)N[C@@H](Cc1ccccc1)C(=O)O | 110% | –
25 | CCCCCCCCCCCCCCCC(=O)N[C@@H](Cc1ccccc1)C(=O)O | 180% | –
26 | CCCCCCCCCCCC(=O)N[C@@H](Cc1ccccc1)C(=O)O | 96% | –
27 | CCCCCCCC/C=C\CCCCCCCC(=O)NCC(=O)NCC(=O)O (Oleoyl-Gly-Gly-OH) | 206% | –
28 | CCCCCCCC/C=C\CCCCCCCCNC(=O)NCC(=O)O | 104% | –
29 | CCCCCCCC/C=C\CCCCCCCC(=O)N1CCCC[C@H]1C(=O)O | 174% | –
30 | CCCCCCCC/C=C\CCCCCCCC(=O)N[C@@H](Cc1c[nH]c2ccccc12)C(=O)O | 147% | –
31 | CCCCCCCC/C=C/CCCCCCCC(=O)N[C@@H](Cc1ccccc1)C(=O)O | 107% | –
32 | CC/C=C\C/C=C\C/C=C\C/C=C\C/C=C\CCCC(=O)N[C@@H](Cc1ccccc1)C(=O)O | 259% | –
33 | CCCCC/C=C\C/C=C\CCCCCCCC(=O)N[C@@H](Cc1ccccc1)C(=O)O | 218% | –
34 | CCCCCCCC/C=C\CCCCCCCC(=O)NCCC(=O)O | 185% | –
35 | CCCCCCCC/C=C\CCCCCCCC(=O)N[C@@H](CCC(=O)O)C(=O)O | 106% | –
36 | CCCCCCCC/C=C\CCCCCCCC(=O)N1Cc2ccccc2[C@H]1C(=O)O | 240% | half-life at 1 µM [1]: 1.07 h; Stability [2]: Stable
